{"source": "ChEMBL document CHEMBL1137338", "about": "“Effects of substitution on 9-(3-bromo-4-fluorophenyl)-5,9-dihydro-3H,4H-2,6-dioxa-4- azacyclopenta[b]naphthalene-1,8-dione, a dihydropyridine ATP-sensitive potassium channel opener” (J Med Chem, 2006)", "key": {"[1]": {"system": "Rattus norvegicus", "experiment": "Activity against volume-induced reflex neurogenic bladder contraction in urethral ligated rat measured as reduction in AUC at 0.3 umol/kg, iv", "type": "functional, Urinary bladder", "parameters": "scale not given: the % may be the effect or the level left"}, "[2]": {"system": "Rattus norvegicus", "experiment": "Activity against volume-induced reflex neurogenic bladder contraction in urethral ligated rat measured as reduction in AUC at 1 umol/kg, iv", "type": "functional, Urinary bladder", "parameters": "scale not given: the % may be the effect or the level left"}, "[3]": {"system": "Rattus norvegicus", "experiment": "Activity against volume-induced reflex neurogenic bladder contraction in urethral ligated rat measured as reduction in AUC at 3 umol/kg, iv", "type": "functional, Urinary bladder", "parameters": "scale not given: the % may be the effect or the level left"}, "[4]": {"system": "Rattus norvegicus", "experiment": "Activity against spontaneous myogenic bladder contraction in partial outlet obstructed rat measured as reduction in AUC at 0.1 umol/kg, iv", "type": "functional", "parameters": "scale not given: the % may be the effect or the level left"}, "[5]": {"system": "Rattus norvegicus", "experiment": "Activity against spontaneous myogenic bladder contraction in partial outlet obstructed rat measured as reduction in AUC at 0.03 umol/kg, iv", "type": "functional", "parameters": "scale not given: the % may be the effect or the level left"}, "[6]": {"system": "Rattus norvegicus", "experiment": "Activity against spontaneous myogenic bladder contraction in partial outlet obstructed rat measured as reduction in AUC at 0.3 umol/kg, iv", "type": "functional", "parameters": "scale not given: the % may be the effect or the level left"}, "[7]": {"system": "Rattus norvegicus", "experiment": "Activity against spontaneous myogenic bladder contraction in partial outlet obstructed rat measured as reduction in AUC at 1 umol/kg, iv", "type": "functional", "parameters": "scale not given: the % may be the effect or the level left"}, "[8]": {"system": "Rattus norvegicus", "experiment": "Activity against volume-induced reflex neurogenic bladder contraction in urethral ligated rat measured as reduction in MAP at 0.3 umol/kg, iv", "type": "functional, Urinary bladder", "parameters": "scale not given: the % may be the effect or the level left"}, "[9]": {"system": "Rattus norvegicus", "experiment": "Activity against volume-induced reflex neurogenic bladder contraction in urethral ligated rat measured as reduction in MAP at 1 umol/kg, iv", "type": "functional, Urinary bladder", "parameters": "scale not given: the % may be the effect or the level left"}, "[10]": {"system": "Rattus norvegicus", "experiment": "Activity against volume-induced reflex neurogenic bladder contraction in urethral ligated rat measured as reduction in MAP at 3 umol/kg, iv", "type": "functional, Urinary bladder", "parameters": "scale not given: the % may be the effect or the level left"}, "[11]": {"system": "Rattus norvegicus", "experiment": "Activity against spontaneous myogenic bladder contraction in partial outlet obstructed rat measured as reduction in MAP at 0.1 umol/kg, iv", "type": "functional", "parameters": "scale not given: the % may be the effect or the level left"}, "[12]": {"system": "Rattus norvegicus", "experiment": "Activity against spontaneous myogenic bladder contraction in partial outlet obstructed rat measured as reduction in MAP at 0.03 umol/kg, iv", "type": "functional", "parameters": "scale not given: the % may be the effect or the level left"}, "[13]": {"system": "Rattus norvegicus", "experiment": "Activity against spontaneous myogenic bladder contraction in partial outlet obstructed rat measured as reduction in MAP at 0.3 umol/kg, iv", "type": "functional", "parameters": "scale not given: the % may be the effect or the level left"}, "[14]": {"system": "Rattus norvegicus", "experiment": "Activity against spontaneous myogenic bladder contraction in partial outlet obstructed rat measured as reduction in MAP at 1 umol/kg, iv", "type": "functional", "parameters": "scale not given: the % may be the effect or the level left"}, "[15]": {"molecular_target": "T1, Sulfonylurea receptor 2, Kir6.2 (Homo sapiens, UniProt O60706+Q14654)", "T1 sequence (Q14654 whole entry)": "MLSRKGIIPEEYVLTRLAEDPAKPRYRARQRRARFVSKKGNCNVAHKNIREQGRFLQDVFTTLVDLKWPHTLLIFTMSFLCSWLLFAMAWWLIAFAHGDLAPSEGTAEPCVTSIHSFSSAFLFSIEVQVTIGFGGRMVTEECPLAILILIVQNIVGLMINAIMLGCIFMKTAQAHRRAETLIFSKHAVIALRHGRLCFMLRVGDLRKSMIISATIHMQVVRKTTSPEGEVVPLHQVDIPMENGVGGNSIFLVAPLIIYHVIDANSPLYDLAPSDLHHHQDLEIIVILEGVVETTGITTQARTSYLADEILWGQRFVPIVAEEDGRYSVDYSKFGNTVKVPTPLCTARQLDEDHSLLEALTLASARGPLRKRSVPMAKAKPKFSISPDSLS", "T1 sequence (O60706 whole entry)": "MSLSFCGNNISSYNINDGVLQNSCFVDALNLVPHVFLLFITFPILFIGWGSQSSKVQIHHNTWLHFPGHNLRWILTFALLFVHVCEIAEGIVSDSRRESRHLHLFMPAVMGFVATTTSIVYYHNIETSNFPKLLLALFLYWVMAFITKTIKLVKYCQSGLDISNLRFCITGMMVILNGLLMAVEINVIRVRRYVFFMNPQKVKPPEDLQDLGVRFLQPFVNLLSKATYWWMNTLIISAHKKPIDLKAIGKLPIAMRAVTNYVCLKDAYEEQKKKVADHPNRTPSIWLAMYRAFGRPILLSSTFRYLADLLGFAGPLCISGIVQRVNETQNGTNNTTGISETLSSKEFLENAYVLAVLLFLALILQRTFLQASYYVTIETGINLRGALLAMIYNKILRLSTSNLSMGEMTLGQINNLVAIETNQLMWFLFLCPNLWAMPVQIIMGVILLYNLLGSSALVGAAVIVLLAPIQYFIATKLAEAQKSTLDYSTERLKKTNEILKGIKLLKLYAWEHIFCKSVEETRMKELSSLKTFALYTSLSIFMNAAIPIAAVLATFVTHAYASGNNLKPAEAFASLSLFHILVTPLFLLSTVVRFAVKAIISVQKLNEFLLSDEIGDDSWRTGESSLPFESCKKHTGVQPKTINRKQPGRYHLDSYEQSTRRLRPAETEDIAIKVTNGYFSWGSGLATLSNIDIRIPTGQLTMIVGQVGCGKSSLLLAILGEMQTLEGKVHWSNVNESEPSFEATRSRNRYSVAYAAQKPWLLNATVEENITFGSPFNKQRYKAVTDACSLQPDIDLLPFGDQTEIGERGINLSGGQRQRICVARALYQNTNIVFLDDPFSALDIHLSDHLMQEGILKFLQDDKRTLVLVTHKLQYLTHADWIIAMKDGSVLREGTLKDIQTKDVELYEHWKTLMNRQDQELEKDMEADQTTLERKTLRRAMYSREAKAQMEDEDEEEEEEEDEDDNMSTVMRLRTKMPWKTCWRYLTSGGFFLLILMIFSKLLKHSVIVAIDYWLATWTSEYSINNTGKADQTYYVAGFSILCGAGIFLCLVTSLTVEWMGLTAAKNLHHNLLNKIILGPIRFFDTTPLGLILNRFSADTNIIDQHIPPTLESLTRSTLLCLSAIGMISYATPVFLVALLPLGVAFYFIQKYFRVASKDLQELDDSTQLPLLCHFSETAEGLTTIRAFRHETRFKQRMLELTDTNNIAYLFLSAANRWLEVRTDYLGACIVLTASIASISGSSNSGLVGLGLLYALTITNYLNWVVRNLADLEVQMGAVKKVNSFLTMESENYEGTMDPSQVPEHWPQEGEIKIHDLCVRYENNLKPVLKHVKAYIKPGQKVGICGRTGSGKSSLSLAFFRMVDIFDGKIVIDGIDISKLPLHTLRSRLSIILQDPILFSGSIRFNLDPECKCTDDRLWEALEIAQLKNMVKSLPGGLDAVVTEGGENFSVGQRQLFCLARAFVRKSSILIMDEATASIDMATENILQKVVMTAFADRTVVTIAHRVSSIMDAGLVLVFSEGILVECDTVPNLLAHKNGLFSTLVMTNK", "experiment": "Activity against pig bladder KATP channel opening assessed as ability to relax spontaneous bladder contraction", "type": "functional, Sus scrofa", "settings": "target entry is the homologue from another species", "method_in_brief": "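Spontaneously contracting detrusor strips were taken from near the trigonal region of Landrace pig bladder. Increasing concentrations of test agent were applied, and the reduction in area under the curve (AUC) of the spontaneous contractions was measured.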"}, "[16]": {"molecular_target": "T1, Sulfonylurea receptor 2, Kir6.2", "experiment": "Activity against pig bladder KATP channel opening assessed as ability to relax field-stimulated pig detrusor", "type": "functional, Sus scrofa", "settings": "target entry is the homologue from another species"}, "[17]": {"molecular_target": "T1, Sulfonylurea receptor 2, Kir6.2", "experiment": "Ability to open human urinary bladder Kir6.2 channel containing SUR2B in Ltk cells by FLIPR assay", "type": "functional, cell-based", "method_in_brief": "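Ltk- cells stably transfected with the Kir6.2/SUR2B exon 17- splice variant. Membrane potential was followed with DiBAC dye in a 96-well cell-based kinetic fluorescence (FLIPR) assay. The highest concentration tested was 10 µM. Each compound's maximal fluorescence response was expressed as % of the response to the reference opener.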"}}}
{"smiles": "CCC[C@H]1OC(O)=C2C1=NC1=C(C(=O)COC1)[C@H]2c1ccc(F)c(Br)c1", "note": "(stereo in doubt; 23b)", "values": [{"measurement": "Activity", "setting": "[1]", "result": 16, "unit": "%"}, {"measurement": "Activity", "setting": "[2]", "result": 31.9, "unit": "%"}, {"measurement": "Activity", "setting": "[3]", "result": 37.4, "unit": "%"}, {"measurement": "Activity", "setting": "[4]", "result": 19.1, "unit": "%"}, {"measurement": "Activity", "setting": "[5]", "result": 4.2, "unit": "%"}, {"measurement": "Activity", "setting": "[6]", "result": 46.7, "unit": "%"}, {"measurement": "Activity", "setting": "[7]", "result": 93.1, "unit": "%"}, {"measurement": "Activity", "setting": "[8]", "result": 22.6, "unit": "%"}, {"measurement": "Activity", "setting": "[9]", "result": 43.8, "unit": "%"}, {"measurement": "Activity", "setting": "[10]", "result": 49.7, "unit": "%"}, {"measurement": "Activity", "setting": "[11]", "result": 9.6, "unit": "%"}, {"measurement": "Activity", "setting": "[12]", "result": 5.1, "unit": "%"}, {"measurement": "Activity", "setting": "[13]", "result": 23.6, "unit": "%"}, {"measurement": "Activity", "setting": "[14]", "result": 40.7, "unit": "%"}, {"measurement": "EC50", "setting": "[15]", "result": 28.8, "unit": "nM"}, {"measurement": "EC50", "setting": "[16]", "result": 513, "unit": "nM"}, {"measurement": "EC50", "setting": "[17]", "result": 27.5, "unit": "nM"}]}
